Experimental data from ChEMBL document CHEMBL5030525, “Design, synthesis and antitumor activity evaluation of trifluoromethyl-substituted pyrimidine derivatives” (Bioorg Med Chem Lett, 2021).
Values belong to the molecule of their own block, whether it stands above or below them. Activity calls are given as the source filed them. The rule behind the calls is not given here.

Experiments:
NCI-H1975 [1] = assay: Effect on cell cycle progression in human NCI-H1975 cells assessed a accumulation of cells at S phase at 1 uM measured after 24 hrs by RNase A/PI staining based flow cytometry analysis (Rvb= 52.06%); assay type: functional
NCI-H1975 [2] = assay: Induction of apoptosis in human NCI-H1975 cells assessed as increase in total apoptotic cells at 1 uM measured after 48 hrs by Annexin V-FITC/PI staining double staining based flow cytometry analysis (Rvb= 3.86%); assay type: functional
NCI-H1975 [3] = assay: Effect on cell cycle progression in human NCI-H1975 cells assessed a accumulation of cells at S phase at 2 uM measured after 24 hrs by RNase A/PI staining based flow cytometry analysis (Rvb= 52.06%); assay type: functional
MCF7 = assay: Antiproliferative activity against human MCF7 cells assessed as inhibition of cell growth measured after 72 hrs by MTT assay; assay type: functional, cell-based; settings: MCF7, 72 h
Outline: (§1)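 Cells in log phase were seeded at 3000–5000 per well and cultured 24 h at 37 °C, then exposed to a range of compound concentrations in fresh medium for 72 h. MTT was added and incubated 4 h at 37 °C, formazan was dissolved in DMSO, and absorbance was read at 490 nm. IC50 was taken from survival rate, as mean ± SD of three independent experiments. Stocks were 10 mM in DMSO.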

NCI-H1975 [4] = assay: Induction of apoptosis in human NCI-H1975 cells assessed as increase in total apoptotic cells at 2 uM measured after 72 hrs by Annexin V-FITC/PI staining double staining based flow cytometry analysis (Rvb= 3.86%); assay type: functional
[5] = Selectivity index, ratio of IC50 for cytotoxicity against human GES1 cells to IC50 for antiproliferative activity against human NCI-H1975 cells; assay type: toxicity, cell-based; settings: GES1 cells versus NCI-H1975 cells, read-out: Ratio IC50
Outline: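 Ratio of GES-1 IC50 to H1975 IC50. Both came from the 72 h MTT assay, with IC50 as the mean ± SD of three separate experiments.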

NCI-H1975 [6] = assay: Induction of apoptosis in human NCI-H1975 cells assessed as broken nucleus at 2 to 4 uM measured after 48 hrs by DAPI staining based fluorescence microscopic analysis; assay type: functional, cell-based; settings: dose 2-4 µM
Outline: (§2)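 H1975 cells were seeded at 2×10^5 per well and incubated 24 h, then exposed to 0, 2 or 4 μM for 48 h. Cells were PBS-washed, fixed in pre-cooled methanol at 4 °C for 10 min, and stained with DAPI in the dark. Nuclear morphology was imaged by fluorescence microscopy.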

NCI-H1975 [7] = assay: Effect on cell cycle progression in human NCI-H1975 cells assessed a accumulation of cells at G1 phase at 1 uM measured after 24 hrs by RNase A/PI staining based flow cytometry analysis (Rvb= 42.16%); assay type: functional
NCI-H1975 [8] = assay: Inhibition of colony formation in human NCI-H1975 cells measured after 9 days by crystal violet staining based microscopic analysis; assay type: functional, cell-based; settings: time 9.0 day
Outline: (§3)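 Log-phase cells were seeded at 1000 per well, incubated about 24 h, then exposed to 0, 1, 2 or 4 μM for 9 days. Cells were PBS-washed, fixed with ice-cold methanol for 30 min, and stained with crystal violet for 30 min. Plates were photographed and colonies examined by microscopy.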

NCI-H1975 [9] = assay: Effect on cell cycle progression in human NCI-H1975 cells assessed a accumulation of cells at G1 phase at 2 uM measured after 24 hrs by RNase A/PI staining based flow cytometry analysis (Rvb= 42.16%); assay type: functional
NCI-H1975 [10] = assay: Induction of apoptosis in human NCI-H1975 cells assessed as increase in P53 expression at 1 to 4 uM measured after 48 hrs by western blot analysis; assay type: functional, cell-based; settings: dose 1-4 µM
Outline: (§4)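 H1975 cells in dishes were incubated 24 h, then treated at 0, 1, 2 or 4 μM for 48 h. Cells were trypsinised and lysed in RIPA, and protein was quantified by BCA. Proteins were separated by SDS-PAGE, transferred to nitrocellulose, and blocked in 5% skim milk. Primary antibodies were applied overnight at 4 °C, then secondary (1:10000) for 2 h. Detection was by ECL, with GAPDH as control and densitometry.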

NCI-H1975 [11] = assay: Effect on cell cycle progression in human NCI-H1975 cells assessed a accumulation of cells at G2/M phase at 1 uM measured after 24 hrs by RNase A/PI staining based flow cytometry analysis (Rvb= 5.78%); assay type: functional
NCI-H1975 [12] = assay: Induction of apoptosis in human NCI-H1975 cells assessed as increase in total apoptotic cells at 2 uM measured after 48 hrs by Annexin V-FITC/PI staining double staining based flow cytometry analysis (Rvb= 3.86%); assay type: functional
NCI-H1975 [13] = assay: Induction of apoptosis in human NCI-H1975 cells assessed as increase in number of change in apoptotic morphology at 2 to 4 uM measured after 48 hrs by DAPI staining based fluorescence microscopic analysis; assay type: functional, cell-based; settings: dose 2-4 µM; outline: as §2
PC-3 = assay: Antiproliferative activity against human PC-3 cells assessed as inhibition of cell growth measured after 72 hrs by MTT assay; assay type: functional, cell-based; settings: PC-3, 72 h; outline: as §1
NCI-H1975 [14] = assay: Induction of apoptosis in human NCI-H1975 cells assessed as appearance of dense particles at 2 to 4 uM measured after 48 hrs by DAPI staining based fluorescence microscopic analysis; assay type: functional, cell-based; settings: dose 2-4 µM; outline: as §2
NCI-H1975 [15] = assay: Effect on cell cycle progression in human NCI-H1975 cells assessed a accumulation of cells at G2/M phase at 4 uM measured after 24 hrs by RNase A/PI staining based flow cytometry analysis (Rvb= 5.78%); assay type: functional
NCI-H1975 [16] = assay: Induction of apoptosis in human NCI-H1975 cells assessed as increase in total apoptotic cells at 1 uM measured after 72 hrs by Annexin V-FITC/PI staining double staining based flow cytometry analysis (Rvb= 3.86%); assay type: functional
NCI-H1975 [17] = assay: Induction of apoptosis in human NCI-H1975 cells assessed as increase in Bax protein expression at 1 to 4 uM measured after 48 hrs by western blot analysis; assay type: functional, cell-based; settings: dose 1-4 µM; outline: as §4
NCI-H1975 [18] = assay: Induction of apoptosis in human NCI-H1975 cells assessed as increase in total apoptotic cells at 4 uM measured after 72 hrs by Annexin V-FITC/PI staining double staining based flow cytometry analysis (Rvb= 3.86%); assay type: functional
NCI-H1975 [19] = assay: Effect on cell cycle progression in human NCI-H1975 cells assessed a accumulation of cells at G2/M phase at 2 uM measured after 24 hrs by RNase A/PI staining based flow cytometry analysis (Rvb= 5.78%); assay type: functional
NCI-H1975 [20] = assay: Antiproliferative activity against human NCI-H1975 cells assessed as inhibition of cell growth measured after 72 hrs by MTT assay; assay type: functional, cell-based; settings: NCI-H1975, 72 h; outline: as §1
NCI-H1975 [21] = assay: Induction of apoptosis in human NCI-H1975 cells assessed as down regulation of Bcl-2 expression at 1 to 4 uM measured after 48 hrs by western blot analysis; assay type: functional, cell-based; settings: dose 1-4 µM; outline: as §4
NCI-H1975 [22] = assay: Effect on cell cycle progression in human NCI-H1975 cells assessed a accumulation of cells at G1 phase at 4 uM measured after 24 hrs by RNase A/PI staining based flow cytometry analysis (Rvb= 42.16%); assay type: functional
NCI-H1975 [23] = assay: Induction of apoptosis in human NCI-H1975 cells assessed as increase in total apoptotic cells at 4 uM measured after 48 hrs by Annexin V-FITC/PI staining double staining based flow cytometry analysis (Rvb= 3.86%); assay type: functional
NCI-H1975 [24] = assay: Effect on cell cycle progression in human NCI-H1975 cells assessed a accumulation of cells at S phase at 4 uM measured after 24 hrs by RNase A/PI staining based flow cytometry analysis (Rvb= 52.06%); assay type: functional
NCI-H1975 [25] = assay: Induction of apoptosis in human NCI-H1975 cells assessed as nucleus shrinkage at 2 to 4 uM measured after 48 hrs by DAPI staining based fluorescence microscopic analysis; assay type: functional, cell-based; settings: dose 2-4 µM; outline: as §2
MGC-803 = assay: Antiproliferative activity against human MGC-803 cells assessed as inhibition of cell growth measured after 72 hrs by MTT assay; assay type: functional, cell-based; settings: MGC-803, 72 h; outline: as §1
GES1 = assay: Cytotoxicity against human GES1 cells assessed as reduction in cell viability measured after 72 hrs by MTT assay; assay type: cell-based; settings: GES1, 72 h; outline: as §1
NCI-H1975 [26] = assay: Inhibition of colony formation in human NCI-H1975 cells at 4 uM measured after 9 days by crystal violet staining based microscopic analysis relative to control; assay type: functional; settings: NCI-H1975, 216 h, time 9 day; outline: as §3

IC50 (MCF7): 8.81 µM | IC50 (PC-3): 7.88 µM | IC50 (NCI-H1975 [20]): 2.27 µM | IC50 (MGC-803): 10.8 µM
Compound: FC(F)(F)c1ccc(CSc2nc(Sc3nncs3)cc(C(F)(F)F)n2)cc1
Activity (NCI-H1975 [1]): 51.84% | Activity (NCI-H1975 [2]): 5.04% | Activity (NCI-H1975 [3]): 47.56% | Activity (NCI-H1975 [4]): 17.31% | selectivity ratio [5]: 16.5 | Activity (NCI-H1975 [6]): Active | Activity (NCI-H1975 [7]): 34.53% | inhibition (NCI-H1975 [8]): Dose-Dependent Effect | Activity (NCI-H1975 [9]): 31.16% | Activity (NCI-H1975 [10]): Active | Activity (NCI-H1975 [11]): 13.63% | Activity (NCI-H1975 [12]): 11.13% | Activity (NCI-H1975 [13]): Active | Activity (NCI-H1975 [14]): Active | Activity (NCI-H1975 [15]): 30.39% | Activity (NCI-H1975 [16]): 7.7% | Activity (NCI-H1975 [17]): Active | Activity (NCI-H1975 [18]): 29.08% | Activity (NCI-H1975 [19]): 21.28% | Activity (NCI-H1975 [21]): Active | Activity (NCI-H1975 [22]): 25.06% | Activity (NCI-H1975 [23]): 16.68% | Activity (NCI-H1975 [24]): 44.55% | Activity (NCI-H1975 [25]): Active | IC50 (GES1): 37.4 µM | inhibition at 4 µM (NCI-H1975 [26]): 90%

IC50 (MCF7): 7.08 µM | IC50 (PC-3): 5.65 µM | IC50 (NCI-H1975 [20]): 4.77 µM | IC50 (MGC-803): 9.8 µM
Compound: C=CC(=O)Nc1cccc(Nc2cc(C(F)(F)F)nc(SCc3ccc(C(F)(F)F)cc3)n2)c1
selectivity ratio [5]: 6.6 | IC50 (GES1): 31.5 µM
